{"source": "paper PMC3105124", "about": "(Brain research, 2011)", "key": {"delta opioid receptor": {"tested_on": "delta opioid receptor", "settings": "ref Agnes et al., 2008; Hruby et al., 2003; cited from earlier work"}, "[1]": {"tested_on": "L5/L6 spinal nerve ligated male Sprague Dawley rats", "format": "in vivo, rat"}, "[2]": {"tested_on": "sham-operated male Sprague Dawley rats", "assay": "Thermal paw withdrawal latency in sham-operated animals, intrathecal", "format": "in vivo, rat", "settings": "45 min time point", "procedure,_shortened": "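Sham rats had the L5/L6 nerves exposed without ligation, then 5–7 days recovery. An intrathecal catheter ending at the lumbar cord was placed under ketamine/xylazine, with 5–7 days recovery. Test compound in 33% EtOH/water was injected in 5 μL with a 9 μL saline flush. Radiant heat was focused on the ipsilateral hind paw, and latencies were read blinded every 15 min for 60 min. In crossovers, vehicle rats were redosed ≥5 h later.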"}, "[3]": {"biological_target": "rat μ opioid receptor (MOR) (Rattus norvegicus, UniProt P33535)", "sequence (P33535 whole entry)": "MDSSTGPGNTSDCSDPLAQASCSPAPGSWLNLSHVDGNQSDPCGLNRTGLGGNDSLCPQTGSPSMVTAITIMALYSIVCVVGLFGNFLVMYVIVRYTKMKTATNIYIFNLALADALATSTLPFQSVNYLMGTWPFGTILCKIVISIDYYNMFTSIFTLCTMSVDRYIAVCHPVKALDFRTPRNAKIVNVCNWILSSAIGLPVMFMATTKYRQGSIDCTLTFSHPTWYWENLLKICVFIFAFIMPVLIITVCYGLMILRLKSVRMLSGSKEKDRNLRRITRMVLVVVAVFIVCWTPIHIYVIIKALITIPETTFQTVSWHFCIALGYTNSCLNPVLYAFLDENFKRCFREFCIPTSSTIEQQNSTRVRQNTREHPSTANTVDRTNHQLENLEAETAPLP", "settings": "ref Agnes et al., 2008, cited from earlier work"}, "δ opioid receptor": {"biological_target": "δ opioid receptor", "settings": "read-out: Ki at the δ opioid receptor; ref Agnes et al., 2008; cited from earlier work"}, "[4]": {"biological_target": "human δ opioid receptor (hDOR) (Homo sapiens, UniProt P41143)", "sequence (P41143 whole entry)": "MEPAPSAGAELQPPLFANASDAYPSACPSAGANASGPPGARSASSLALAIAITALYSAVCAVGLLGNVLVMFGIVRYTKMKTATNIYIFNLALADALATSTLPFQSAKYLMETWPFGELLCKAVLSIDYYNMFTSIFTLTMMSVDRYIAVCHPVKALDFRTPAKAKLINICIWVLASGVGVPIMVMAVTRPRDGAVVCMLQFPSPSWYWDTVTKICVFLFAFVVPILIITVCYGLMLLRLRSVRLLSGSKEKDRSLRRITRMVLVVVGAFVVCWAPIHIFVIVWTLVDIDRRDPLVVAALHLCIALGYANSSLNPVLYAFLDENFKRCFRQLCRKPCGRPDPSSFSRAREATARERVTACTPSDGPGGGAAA", "settings": "ref Agnes et al., 2008, cited from earlier work"}, "[5]": {"tested_on": "L5/L6 spinal nerve ligated male Sprague Dawley rats", "assay": "Mechanical hypersensitivity", "format": "in vivo, rat", "settings": "for AUC, paw withdrawal threshold (mechanical): vehicle AUC=22.07 ± 3.02"}, "male Sprague Dawley rats [6]": {"tested_on": "male Sprague Dawley rats", "assay": "Rotarod test for motor impairment or sedation, intrathecal", "format": "in vivo, rat", "settings": "180 s cutoff"}, "CCK-2 receptor": {"biological_target": "CCK-2 receptor", "settings": "read-out: Ki at the CCK-2 receptor; ref Agnes et al., 2008; cited from earlier work"}, "[7]": {"tested_on": "L5/L6 spinal nerve ligated male Sprague Dawley rats", "assay": "Thermal hypersensitivity", "format": "in vivo, rat", "settings": "for AUC, paw withdrawal latency (thermal): vehicle AUC=55.52 ± 2.74; for effect on thermal hyperalgesia compared to vehicle or post injury baseline: morphine (10 mg), all time-points and total AUC"}, "male Sprague Dawley rats [8]": {"tested_on": "male Sprague Dawley rats", "format": "in vivo, rat", "procedure,_shortened": "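CCK-8sulf (30 ng/0.5 μL, in water) went into the RVM 10 min before. Naloxone (10 mg/kg sc, saline) was given 20 min before. Radiant heat to the plantar hind paw gave withdrawal latency, compared with baseline.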"}, "mu opioid receptor": {"tested_on": "mu opioid receptor", "settings": "ref Agnes et al., 2008; Hruby et al., 2003; cited from earlier work"}, "CCK-1 receptor": {"biological_target": "CCK-1 receptor", "settings": "read-out: Ki at the CCK-1 receptor; ref Agnes et al., 2008; cited from earlier work"}, "μ opioid receptor": {"biological_target": "μ opioid receptor", "settings": "read-out: Ki at the μ opioid receptor; ref Agnes et al., 2008; cited from earlier work"}, "[9]": {"settings": "30 μg/5μL intrathecal (gabapentin 30 μg)"}}, "note": "Read-outs that look alike come from different tables or passages of the source. Marks after values point to notes of the source that are not given here.", "data": [{"molecule": "H-Tyr^1-DNle^2-Gly^3-Trp^4-Nle^5-Asp^6-Phe^7-NH2 [RSA 504]", "values": [{"measurement": "in vitro activity in the MVD for delta opioid receptor activity", "setting": "delta opioid receptor", "value": 23, "unit": "nM"}, {"measurement": "antinociceptive tolerance (day 7 A50 compared to day one)", "setting": "[1]; intrathecal administration over 7 days", "value": "not significantly different"}, {"measurement": "A50, reconstructed antihyperalgesic dose response curve, day 7", "setting": "[1]; intrathecal, 30 min, day 7 after 30 μg/5μL/day for 6 days (14 days after SNL)", "value": 6.45, "unit": "μg/5μL"}, {"measurement": "A50, antihyperalgesic dose response curve, day one", "setting": "[1]; intrathecal, 30 min, treatment day 1 (7 days after SNL)", "value": 5.89, "unit": "μg/5μL"}, {"measurement": "paw withdrawal latencies in sham animals", "setting": "[2]", "value": "significantly increased"}, {"measurement": "EC50", "setting": "[3]; read-out: EC50 in GTP-γ-S binding assay at MOR", "value": 0.47, "unit": "nM"}, {"measurement": "Emax in GTP-γ-S binding assay at MOR", "setting": "[3]", "value": 110, "unit": "nM"}, {"measurement": "Ki", "setting": "δ opioid receptor", "value": 23, "unit": "nM"}, {"measurement": "EC50", "setting": "[4]; read-out: EC50 in GTP-γ-S binding assay at hDOR", "value": 5.5, "unit": "nM"}, {"measurement": "Emax in GTP-γ-S binding assay at hDOR", "setting": "[4]", "value": 81, "unit": "nM"}, {"measurement": "attenuation of mechanical hypersensitivity compared to vehicle", "setting": "[5]; 3 μg/5μL intrathecal", "value": "No significance"}, {"measurement": "attenuation of mechanical hypersensitivity compared to post-injury baseline", "setting": "[5]; 3 μg/5μL intrathecal, 15, 30 and 45 min post administration", "value": "Significant attenuation"}, {"measurement": "AUC, paw withdrawal threshold (mechanical)", "setting": "[5]; 3 μg/5μL intrathecal", "value": "32.53 ± 4.39"}, {"measurement": "attenuation of mechanical hypersensitivity compared to vehicle", "setting": "[5]; 10 μg/5μL and 30 μg/5μL intrathecal (RSA 504: 30 min; RSA 601: all time points)", "value": "significant attenuation"}, {"measurement": "AUC, paw withdrawal threshold (mechanical)", "setting": "[5]; 10 μg/5μL intrathecal (morphine 10 μg)", "value": "39.38 ± 3.17"}, {"measurement": "AUC, paw withdrawal threshold (mechanical)", "setting": "[5]; [9]", "value": "44.80 ± 4.93"}, {"measurement": "A50, antiallodynic dose response curve", "setting": "[5]; intrathecal, peak effect 30 min, day 7 after SNL, von Frey", "value": 4.67, "unit": "μg/5μL"}, {"measurement": "motor impairment or sedation on the rotarod", "setting": "male Sprague Dawley rats [6]", "value": "did not result in motor impairment"}, {"measurement": "Ki", "setting": "CCK-2 receptor", "value": 16, "unit": "nM"}, {"measurement": "attenuation of thermal hyperalgesia compared to vehicle", "setting": "[7]; 1 μg/5μL intrathecal", "value": "did not produce a significant effect"}, {"measurement": "attenuation of thermal hyperalgesia compared to vehicle and post-injury baseline", "setting": "[7]; 10 μg/5μL and 30 μg/5μL intrathecal, 30 min time point", "value": "significantly attenuated"}, {"measurement": "AUC, paw withdrawal latency (thermal)", "setting": "[7]; 10 μg/5μL intrathecal", "value": "83.61 ± 6.40"}, {"measurement": "AUC, paw withdrawal latency (thermal)", "setting": "[7]; 30 μg/5μL intrathecal", "value": "111.10 ± 7.97"}, {"measurement": "A50, antihyperalgesic dose response curve", "setting": "[7]; intrathecal, peak effect 30 min, day 7 after SNL", "value": 6.09, "unit": "μg/5μL"}, {"measurement": "Paw Withdrawal Latency (Sec ± SEM)", "setting": "male Sprague Dawley rats [8]; RVM 60 ng/0.5μl with pre-administration (−10min) of CCK-8sulf (RVM; 30 ng/0.5 μL)", "value": "22.35^† Sec"}, {"measurement": "effect on CCK-8 induced thermal hypersensitivity", "setting": "male Sprague Dawley rats [8]; RVM administration, effect not significantly attenuated by naloxone", "value": "reversed the CCK-8 hypersensitivity"}, {"measurement": "in vitro activity in GPI for mu opioid receptor activity", "setting": "mu opioid receptor", "value": 210, "unit": "nM"}, {"measurement": "Ki", "setting": "CCK-1 receptor", "value": 11.2, "unit": "nM"}, {"measurement": "Ki", "setting": "μ opioid receptor", "value": 27, "unit": "nM"}]}, {"molecule": "CN1CC[C@]23c4c5ccc(O)c4O[C@H]2[C@@H](O)C=C[C@H]3[C@H]1C5", "note": "[morphine, reference compound]", "values": [{"measurement": "effect on thermal hyperalgesia compared to vehicle or post injury baseline", "setting": "[7]; gabapentin (30 mg) intrathecal", "value": "significant efficacy"}, {"measurement": "Paw Withdrawal Latency (Sec ± SEM)", "setting": "male Sprague Dawley rats [8]; RVM 60 ng/0.5μl with pretreatment (−20min) of naloxone (subcutaneous; 10mg/kg)", "value": "18.70** Sec"}]}, {"molecule": "NCC1(CC(=O)O)CCCCC1", "note": "[gabapentin, reference compound]", "values": [{"measurement": "AUC, paw withdrawal threshold (mechanical)", "setting": "[5]; [9]", "value": "25.97 ± 6.68"}, {"measurement": "AUC, paw withdrawal latency (thermal)", "setting": "[7]; gabapentin (30 mg) intrathecal", "value": "104.72 ± 11.01"}, {"measurement": "effect on thermal hyperalgesia compared to vehicle or post injury baseline", "setting": "[7]; gabapentin (30 mg) intrathecal", "value": "significant efficacy"}]}]}
